Source: PubChem
CHOP inhibitor: CHOP inhibition in unfolded protein response; CHO-K1 CHOP-promoter luciferase, tunicamycin-induced, 15-18 h; inhibition, % at 10 µM; actives 3.8% (n = 220,000); AID 2732;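 active = compounds that reduced the stress-induced luciferase reporter signal by more than about 70% of percent inhibition, limit read from the data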
TLR4-MyD88 BLA: inhibitors of human TLR4-MyD88 binding | O00206+Q99836 | actives 0.18% (n = 200,000) | HeLa CL3-4 TLR4/MyD88 BLA complementation, FRET ratio | inhibition, % at 8.4 µM; in the data active = inhibition above about 25%
TLR9-MyD88 inh: blocks human TLR9 binding to MyD88. Q9NR96+Q99836. inhibition, % at 4.98 µM. CHO BLA complementation TLR9-MyD88, CCF4 FRET ratio. actives 0.21% (n = 340,000);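 active = inhibition above the mean over all tested compounds plus 3 SD, cut at about 21% in these data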
Target sequence (Q99836 whole entry, looked up): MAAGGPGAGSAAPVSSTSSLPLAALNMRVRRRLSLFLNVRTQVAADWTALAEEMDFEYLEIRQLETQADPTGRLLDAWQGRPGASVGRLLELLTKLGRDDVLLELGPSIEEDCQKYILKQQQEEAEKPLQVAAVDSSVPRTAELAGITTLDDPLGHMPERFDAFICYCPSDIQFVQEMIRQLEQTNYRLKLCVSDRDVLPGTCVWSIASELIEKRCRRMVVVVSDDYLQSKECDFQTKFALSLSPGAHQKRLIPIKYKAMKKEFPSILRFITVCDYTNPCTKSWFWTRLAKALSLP
Target sequence (Q9NR96 whole entry, looked up): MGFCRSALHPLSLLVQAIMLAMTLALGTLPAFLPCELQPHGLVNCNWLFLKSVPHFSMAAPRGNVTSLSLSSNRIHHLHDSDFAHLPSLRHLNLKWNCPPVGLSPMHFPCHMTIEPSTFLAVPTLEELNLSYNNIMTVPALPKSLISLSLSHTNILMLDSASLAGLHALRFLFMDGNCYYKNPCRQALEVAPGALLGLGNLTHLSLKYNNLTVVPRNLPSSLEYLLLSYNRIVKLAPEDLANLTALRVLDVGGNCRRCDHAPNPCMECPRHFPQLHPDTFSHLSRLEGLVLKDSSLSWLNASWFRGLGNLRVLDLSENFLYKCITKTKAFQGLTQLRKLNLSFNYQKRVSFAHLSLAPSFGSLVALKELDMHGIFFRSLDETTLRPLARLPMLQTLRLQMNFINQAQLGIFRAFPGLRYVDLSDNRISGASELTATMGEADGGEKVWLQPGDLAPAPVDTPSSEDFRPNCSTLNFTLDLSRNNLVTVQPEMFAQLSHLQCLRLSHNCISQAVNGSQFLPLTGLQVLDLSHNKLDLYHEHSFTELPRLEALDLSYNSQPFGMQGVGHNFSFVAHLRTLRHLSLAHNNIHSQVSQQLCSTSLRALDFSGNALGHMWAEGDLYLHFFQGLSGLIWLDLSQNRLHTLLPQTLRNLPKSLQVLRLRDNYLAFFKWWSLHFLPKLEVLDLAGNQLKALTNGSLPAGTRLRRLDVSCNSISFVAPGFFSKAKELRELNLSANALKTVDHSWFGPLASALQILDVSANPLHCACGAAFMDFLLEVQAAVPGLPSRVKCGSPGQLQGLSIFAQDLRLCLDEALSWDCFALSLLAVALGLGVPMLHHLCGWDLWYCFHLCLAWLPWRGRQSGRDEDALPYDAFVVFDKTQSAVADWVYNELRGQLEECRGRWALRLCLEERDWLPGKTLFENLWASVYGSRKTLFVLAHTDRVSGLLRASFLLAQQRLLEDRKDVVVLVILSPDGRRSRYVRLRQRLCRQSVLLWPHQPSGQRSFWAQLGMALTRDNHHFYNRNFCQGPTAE
XBP1 UPR activ: activators of adaptive arm of unfolded protein response (XBP1). activation, % at 20 µM. actives 0.33% (n = 330,000). CHO-XBP1 luciferase reporter, IRE1-XBP1 UPR activation, luminescence; percent of tunicamycin response, DMSO as zero;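 active = versus positive control, 20 µM dose yields 30% or more activation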
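Material – CHO cell line with stable XBP1 luciferase reporter · Buffer or medium – F12 plus 10% FBS · Compound – single point, 20 µM final compound, 1% DMSO · Schedule – 16-18 h cell attachment at 37 °C, then 6 h compound exposure · Signal – Steady-Glo luminescence read · Benchmarks – high control tunicamycin 10 µg/mL final, low control DMSO vehicle only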
UPR CHOP act: apoptotic UPR (CHOP) activation | actives 0.34% (n = 330,000) | CHO-CHOP luciferase reporter, luminescence; percent of tunicamycin response over DMSO baseline | activation, % at 10 µM;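 active = at 10 µM dose, activation of 40% or more, normalized to positive control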
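assay system = CHO CHOP reporter cells | amount = 500 CHO-CHOP cells per well | buffer or medium = F12 with 10% FBS | incubation = 16-18 h cell attachment, then 6 h compound exposure, 37 °C | detection = luminescence read with Steady-Glo | read-out = percent activation relative to tunicamycin control | controls = tunicamycin high control, DMSO low control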
NOD2-RIPK2 inh: inhibitors of human NOD2-RIPK2 interaction | AID 624267 | CHO BLA complementation NOD2-RIPK2, CCF4 ratio | inhibition, % at 4.98 µM | actives 0.38% (n = 360,000); in the data active = inhibition above about 21%
Large screens that a line does not name were inactive. Shown is part of a subset that was picked to be rich in hits.

COc1cc(Cl)c(C)cc1NC(=O)CSc1ccc(C)cc1	CHOP inhibitor 73.8
CC1(C)CC(CCNS(=O)(=O)c2ccccc2)(c2ccccc2)CCO1 (configuration not stated)	none
Cc1ccccc1N(CC(=O)N/N=C/c1ccc(Cl)cc1)C(=O)c1ccccc1	CHOP inhibitor 72
CCc1nc2c(OCc3ccccc3C)cccn2c1N(C)C(=O)c1ccco1	none (no result: CHOP inhibitor, TLR4-MyD88 BLA, TLR9-MyD88 inh, XBP1 UPR activ, UPR CHOP act)
CCC1(C)CC(CCNS(=O)(=O)c2ccc(C)cc2)(c2ccc(C)cc2)CCO1 (configuration not stated)	CHOP inhibitor 72.6
CC1(Cc2ccc(F)cc2)C(=O)Nc2ccc(-c3cccnc3)cc21 (configuration not stated)	none (no result: CHOP inhibitor, TLR4-MyD88 BLA, TLR9-MyD88 inh, XBP1 UPR activ, UPR CHOP act)
Cc1cc(C)c(Cn2cnc(-c3ccc([N+](=O)[O-])cc3)c2)c(C)c1	CHOP inhibitor 76.3
Cc1ccc2nc(NC(=O)c3cccc(-c4cc5ccccc5oc4=O)c3)sc2c1	XBP1 UPR activ 121.8 (no result: TLR9-MyD88 inh, NOD2-RIPK2 inh)
COC(=O)C1=C(N)Oc2cc(C)n(CCCn3ccnc3)c(=O)c2C1c1ccc(Cl)cc1 (configuration not stated)	CHOP inhibitor 77
O=C1c2cccc3cccc(c23)C(=O)N1c1nccs1	none
CCOCCOc1nc(C)cc(C)c1S(=O)(=O)c1ccccc1C	none
OC[C@@H]1CN(Cc2cccs2)C[C@H](n2cnc3c(N4CCOCC4)ncnc32)O1	none (no result: CHOP inhibitor, TLR4-MyD88 BLA, TLR9-MyD88 inh, XBP1 UPR activ, UPR CHOP act)
Cc1ccc2nc(-c3sc4nc(C)cc(C)c4c3N)[nH]c2c1	CHOP inhibitor 91
COc1cc(CN2C[C@@H](CO)O[C@@H](n3cnc4c(N5CCN(c6ccccc6)CC5)ncnc43)C2)cc(OC)c1OC	none (no result: CHOP inhibitor, TLR4-MyD88 BLA, TLR9-MyD88 inh, XBP1 UPR activ, UPR CHOP act)
CCCNC(=O)c1ccc2c(=O)c(O)c(-c3ccc(F)cc3)[nH]c2c1	none (no result: TLR4-MyD88 BLA)
Nc1nccc(N2CCCCC2)n1	none (no result: CHOP inhibitor, TLR4-MyD88 BLA, XBP1 UPR activ, UPR CHOP act)
c1ccc2sc(N3CCCN(Cc4nc(-c5cnccn5)no4)CC3)nc2c1	none
CC(C)=CC(=O)NCCc1ccccc1	CHOP inhibitor 84.6
O=C(Cc1cccs1)Nc1nc2c(ccc3ccccc32)s1	CHOP inhibitor 81
Cc1nc(NC(=O)/C=C/c2ccccc2)sc1C(=O)Nc1ccc(Cl)cc1	CHOP inhibitor 88
Cc1ccc(-n2nnc(-c3nccs3)n2)cc1	CHOP inhibitor 78
CCc1nc2ccc(C(=O)Nc3ccc(OC)c(OC)c3)cn2c1N(C)Cc1nccs1	none (no result: CHOP inhibitor, TLR4-MyD88 BLA, TLR9-MyD88 inh, XBP1 UPR activ, UPR CHOP act)
CCCCOC(=O)CSc1nnc(-c2ccc(Cl)cc2Cl)o1	CHOP inhibitor 71
CN(C)C(=O)N1CCC(C(=O)NCc2ccc(F)cc2Cl)CC1	none
COc1cccc(OCC(=O)NNC(=O)c2ccc(-c3ccccc3)cc2)c1	CHOP inhibitor 80
Cc1cccc(C)c1OCCn1nc(C(=O)O)c2ccccc2c1=O	CHOP inhibitor 72
CCSC(=O)NC12CC3CC(CC(C3)C1)C2	none
CC(=O)c1cccc(NS(=O)(=O)c2ccc(N/C=C\C(=O)c3ccc(F)cc3)cc2)c1	CHOP inhibitor 84
CN1OC[C@@H]2CN(Cc3cc(Cl)cc(Cl)c3)[C@H](c3cccc(Br)c3)C[C@@H]21	none (no result: CHOP inhibitor, TLR4-MyD88 BLA, XBP1 UPR activ, UPR CHOP act)
C(=N\Nc1nc2ccccc2[nH]1)/c1cccc2cccnc12	CHOP inhibitor 88 (no result: TLR4-MyD88 BLA)
COc1cc2c(cc1OC)C1(CCCC1)C(N)=C2C#N	CHOP inhibitor 70.0
COc1ccc(Oc2c(-c3ccc(O)cc3O)n[nH]c2C)cc1	none
Cc1ccc(CNC(=O)CCc2c(C)nc3c(c(C)nn3-c3ccc(C)cc3)c2C)cc1	none
CCOC(=O)C1C(=O)NC(SCC(=O)OC)=C(C#N)C1c1ccccc1OCC (configuration not stated)	none
Cc1ccc(C(=O)Nc2cc(C(C)C)c(O)c(C(C)C)c2)cc1	CHOP inhibitor 73.9
Cn1c(=O)[nH]c(=O)c2[nH]c(CN3CCN(Cc4ccccc4)CC3)nc21	none (no result: TLR4-MyD88 BLA)
COc1ccc(S(=O)(=O)N2CCCCCC2)cc1NC(=O)Cc1cccc(C(F)(F)F)c1	none (no result: CHOP inhibitor, TLR4-MyD88 BLA, XBP1 UPR activ, UPR CHOP act)
Cn1c(SCC(=O)Nc2cccc(F)c2)nnc1-c1cc2ccccc2o1	CHOP inhibitor 74
O=C(CCl)Nc1cccc(S(=O)(=O)N2CCCCCC2)c1	CHOP inhibitor 92.9
Cc1cccc(OCCn2nc(C(=O)O)c3ccccc3c2=O)c1	CHOP inhibitor 85
Cc1ccc(NC(=O)Cn2c(-c3ccc(F)cc3)cnc2SCC(=O)Nc2c(C)cccc2C)cc1	CHOP inhibitor 81
COCCn1c(C)cc(C2=NNC(=Nc3ccccc3F)SC2)c1C	CHOP inhibitor 70.0
Fc1ccc(CN2CCN(C(=S)NCCc3ccccc3)CC2)c(Cl)c1	CHOP inhibitor 84.8
Cc1cc2c(cc1C)N(C(=O)CCl)CCN2C(=O)CCl	none (no result: CHOP inhibitor, TLR4-MyD88 BLA, XBP1 UPR activ, UPR CHOP act)
COc1ccc(N=C/C=C2/C=C(c3ccccc3)OC(C)(C)O2)cc1	CHOP inhibitor 94.1
O=C(Cc1coc2ccc3ccccc3c12)Nc1nnc(C2CC2)s1	none
Cc1ccc(C)c(-n2nnc3ccccc3c2=O)c1	none (no result: CHOP inhibitor, TLR4-MyD88 BLA, XBP1 UPR activ, UPR CHOP act)
Cn1cc([C@]2(O)C(=O)N(c3ccccc3)c3ccccc32)c2ccccc21	none (no result: CHOP inhibitor, TLR4-MyD88 BLA, TLR9-MyD88 inh, XBP1 UPR activ, UPR CHOP act)
Oc1c(CN2CCN(c3ccccc3)CC2)cc(Br)c2cccnc12	CHOP inhibitor 89.1 (no result: TLR4-MyD88 BLA, XBP1 UPR activ, UPR CHOP act)
CCc1ccc(OCC(=O)Nc2cccc3c2CCCC3)cc1	CHOP inhibitor 79.1
CCCCNc1ccc2c(c1)C1CC2CCN1C(=O)OCc1ccccc1 (configuration not stated)	none (no result: CHOP inhibitor, TLR4-MyD88 BLA, XBP1 UPR activ, UPR CHOP act)
Cc1cc(C(=O)OCC(=O)Nc2nc(-c3ccccc3)cs2)c(C)o1	CHOP inhibitor 94
CC(C)c1nc(N2CCN(C(=O)c3ccco3)CC2)c2c3c(sc2n1)CCCC3	CHOP inhibitor 74
CCOc1ccccc1-c1cnc(NC)cn1	none (no result: CHOP inhibitor, TLR4-MyD88 BLA, TLR9-MyD88 inh, XBP1 UPR activ, UPR CHOP act)
